The results in this text go back to ChEMBL document CHEMBL1156125, “Pentacycle derivatives as cannabinoid CB1 receptor ligands” (Bioorg Med Chem Lett, 2009).

The target in one data set is Cannabinoid receptor 1 (Rattus norvegicus, UniProt P20272). In words: Displacement of [3H]CP-55940 from CB1 receptor in Sprague-Dawley rat cerebellar membrane. The arrangement: species or system Cerebellum. The gist of the method: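 Pelleted membranes were incubated with 3 nM [3H]CP55,940, 0.5% fatty-acid-free BSA and a range of ligand concentrations for 1 h at 30 °C. Bound ligand was filtered on PEI-soaked GF/B and counted by scintillation; IC50 reported.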
In general terms: Displacement assays read how much labelled ligand stays bound in the presence of the test substance.

The next data set concerns Rattus norvegicus. Kind of data set: Systemic clearance in rat at 5 mg/kg, po. The conditions noted are these: in vivo. The arrangement: dose 5 mg/kg, route oral. Type of data set: ADME, organism-based.
The nature of data set [1]: Cmax in rat at 5 mg/kg, po after 1.3 hrs. On the set-up: dose 5 mg/kg, route oral. The conditions noted are these: in vivo. Type of data set: ADME, organism-based.
Data set [2] is described as follows: Elimination half life in rat at 5 mg/kg, po. Type of data set: ADME, organism-based. On the set-up: dose 5 mg/kg, route oral. The conditions noted are these: in vivo, read-out: beta t1/2 (converted).
In the next data set the target is Cannabinoid receptor 2 (Homo sapiens, UniProt P34972). Kind of data set: Displacement of [3H]WIN-552122 from human CB2 receptor expressed in CHOK1 cells. Type of data set: cell-based, CHO-K1. The gist of the method: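 Membranes came from CHO K-1 cells transfected with human CB2 and were prepared in TME buffer (pH 7.4) with centrifugation at 48,000g. Competition used 3 nM [3H]WIN55,212-2 in TME with 0.5% fatty-acid-free BSA across a range of ligand concentrations, 1 h at 30 °C.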

In data set [3] the target is Cannabinoid receptor 1 (Homo sapiens) (UniProt P21554). Kind of data set: Binding affinity to human CB1 receptor expressed in CHO cells by luciferase reporter gene assay. In general terms: In a reporter assay the amount or activity of a reporter protein is the signal.
A short description of data set [4]: Oral bioavailability in rat at 5 mg/kg. It is filed as ADME, organism-based. The conditions noted are these: in vivo.
Data set [5] in a line: Selectivity ratio of IC50 for human CB2 to IC50 for rat CB1. In short, it runs like this:
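Competitive radioligand binding in TME buffer (50 mM Tris–HCl, 1 mM EDTA, 3 mM MgCl2, pH 7.4) with 0.5% fatty-acid-free BSA, 1 h at 30 °C. rCB1 used male Sprague-Dawley rat cerebellar membranes with 3 nM [3H]CP55,940. hCB2 used membranes from CHO K-1 cells transfected with human CB2, with 3 nM [3H]WIN55,212-2. Bound ligand was filtered and counted by scintillation. Ratio = hCB2 IC50 / rCB1 IC50.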

Where only a bound is given, the exact number is not on record here.

Sequence of Cannabinoid receptor 2 (P34972 whole entry): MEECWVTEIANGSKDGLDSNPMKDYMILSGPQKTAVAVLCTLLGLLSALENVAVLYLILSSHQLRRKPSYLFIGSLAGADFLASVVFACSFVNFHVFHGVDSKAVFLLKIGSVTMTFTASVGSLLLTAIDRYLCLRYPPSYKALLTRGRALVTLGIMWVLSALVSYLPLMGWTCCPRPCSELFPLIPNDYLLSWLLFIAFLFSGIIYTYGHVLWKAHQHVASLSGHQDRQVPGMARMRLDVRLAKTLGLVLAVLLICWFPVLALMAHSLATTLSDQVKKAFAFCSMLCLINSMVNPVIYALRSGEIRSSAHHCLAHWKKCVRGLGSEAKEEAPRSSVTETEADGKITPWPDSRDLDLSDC
Sequence of Cannabinoid receptor 1 (P20272 whole entry): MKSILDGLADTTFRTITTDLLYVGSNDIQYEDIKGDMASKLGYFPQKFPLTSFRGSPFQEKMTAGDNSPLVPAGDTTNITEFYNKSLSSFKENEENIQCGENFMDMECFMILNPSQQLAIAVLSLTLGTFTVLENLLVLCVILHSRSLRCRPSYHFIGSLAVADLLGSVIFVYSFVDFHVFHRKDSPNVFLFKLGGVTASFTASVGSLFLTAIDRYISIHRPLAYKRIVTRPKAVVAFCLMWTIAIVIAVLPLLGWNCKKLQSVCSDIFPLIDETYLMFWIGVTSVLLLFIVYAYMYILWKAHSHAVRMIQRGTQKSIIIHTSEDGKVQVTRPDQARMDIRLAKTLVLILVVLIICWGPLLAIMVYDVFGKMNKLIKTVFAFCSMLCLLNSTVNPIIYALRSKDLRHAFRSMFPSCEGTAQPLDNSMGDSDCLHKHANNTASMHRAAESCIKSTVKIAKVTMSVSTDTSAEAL
Sequence of Cannabinoid receptor 1 (Homo sapiens) (P21554 whole entry, looked up): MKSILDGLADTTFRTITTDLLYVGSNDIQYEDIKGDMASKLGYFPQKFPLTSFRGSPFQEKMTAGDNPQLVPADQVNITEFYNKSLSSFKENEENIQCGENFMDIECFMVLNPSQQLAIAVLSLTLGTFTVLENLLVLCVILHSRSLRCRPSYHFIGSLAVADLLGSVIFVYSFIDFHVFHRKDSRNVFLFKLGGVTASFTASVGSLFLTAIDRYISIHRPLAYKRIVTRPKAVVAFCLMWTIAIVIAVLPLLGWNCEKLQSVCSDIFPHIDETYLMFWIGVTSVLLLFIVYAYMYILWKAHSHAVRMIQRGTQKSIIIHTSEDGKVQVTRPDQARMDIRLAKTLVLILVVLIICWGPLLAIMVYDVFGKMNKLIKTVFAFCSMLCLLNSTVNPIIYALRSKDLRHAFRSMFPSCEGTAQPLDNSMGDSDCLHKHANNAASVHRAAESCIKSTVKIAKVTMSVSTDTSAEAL

In general, IC50 refers to the midpoint of a concentration-inhibition curve. For `Cc1nnc(-c2c(-c3nnc(C4(C(F)(F)F)CC4)o3)nn(-c3ccc(Cl)cc3Cl)c2-c2ccc(Cl)cc2)s1`, at Cannabinoid receptor 1, the IC50 amounted to 4.14 nM. On the same count and under the same terms, to `Cc1nnc(-c2c(-c3nnc(C4(C(F)(F)F)CC4)s3)nn(-c3ccc(Cl)cc3Cl)c2-c2ccc(Br)cc2)o1` belongs 4.86 nM.

Take `Cc1nnc(-c2c(-c3nnc(C4(C(F)(F)F)CC4)s3)nn(-c3ccc(Cl)cc3Cl)c2-c2ccc(Br)cc2)s1`: the IC50 at Cannabinoid receptor 1 came to 4.21 nM.

On Cannabinoid receptor 1, `Cc1nnc(-c2c(-c3nnc(C4(c5ccc(Cl)cc5)CC4)s3)nn(-c3ccc(Cl)cc3Cl)c2-c2ccc(Br)cc2)o1` displayed an IC50 of 4.44 nM.

Turning to `Cc1nnc(-c2c(-c3nnc(C4(C(F)(F)F)CC4)o3)nn(-c3ccc(Cl)cc3Cl)c2-c2ccc(Cl)cc2)o1`, the IC50 at Cannabinoid receptor 1 turned out to be 14.7 nM. On Cannabinoid receptor 1, `Cc1nnc(-c2c(-c3nnc(C4(c5ccc(Cl)cc5)CC4)o3)nn(-c3ccc(Cl)cc3Cl)c2-c2ccc(Br)cc2)o1` came in with a half-maximal inhibitory concentration (IC50) of 4.91 nM. This IC50 lies about 3-fold lower than the previous one. As to `Cc1nnc(-c2c(-c3nnc(C4(c5ccc(Cl)cc5)CC4)o3)nn(-c3ccc(Cl)cc3Cl)c2-c2ccc(Cl)cc2)o1`, the IC50 on Cannabinoid receptor 1 amounted to 3.93 nM. Still for that read-out and setting: then `Cc1nnc(-c2c(-c3nnc(C4(C(F)(F)F)CC4)s3)nn(-c3ccc(Cl)cc3Cl)c2-c2ccc(Cl)cc2)o1`, with 26.9 nM.

Broadly, the Cmax is the maximum level reached in the sampled fluid or tissue. One may read the bioavailability as the share of a dose that reaches the circulation, judged against a reference dose that is usually intravenous. `Cc1nnc(-c2c(-c3nnc(C4(C(F)(F)F)CC4)o3)nn(-c3ccc(Cl)cc3Cl)c2-c2ccc(Br)cc2)s1`: the results for the IC50 (on Cannabinoid receptor 1; at Cannabinoid receptor 2; in data set [3]) were 1.72 nM, 245 nM and 38.5 nM, respectively. The clearance in the data set on Rattus norvegicus is 12.6 mL/min/kg. For the same molecule, the concentration in data set [1] peaked (Cmax) at 30 ng/mL. Besides, the half-life in data set [2] is 18.4 h. In addition, the bioavailability in data set [4] is 7.2%. Further, in data set [5], the Ratio IC50 stood at 142. Molecule `Cc1nnc(-c2c(-c3nnc(C4(c5ccc(Cl)cc5)CC4)s3)nn(-c3ccc(Cl)cc3Cl)c2-c2ccc(Cl)cc2)o1` returned an IC50 at Cannabinoid receptor 1 of 3.23 nM. This lies in the single-digit nanomolar range. With `Cc1nnc(-c2c(-c3nnc(C(C)(C)C)s3)nn(-c3ccc(Cl)cc3Cl)c2-c2ccc(Br)cc2)s1`, the IC50 on Cannabinoid receptor 1 is 2.56 nM; on Cannabinoid receptor 2, 427 nM. Moreover, the Ratio IC50 in data set [5] was determined as 167. In turn, `Cc1nnc(-c2c(-c3nnc(C(C)(C)C)o3)nn(-c3ccc(Cl)cc3Cl)c2-c2ccc(Cl)cc2)s1` had an IC50 at Cannabinoid receptor 1 of 2.83 nM. Same read-out and setting: to `Cc1nnc(-c2c(-c3nnc(C(C)(C)C)o3)nn(-c3ccc(Cl)cc3Cl)c2-c2ccc(Br)cc2)s1` belongs 3.69 nM; to `Cc1nnc(-c2c(-c3nnc(C(C)(C)C)s3)nn(-c3ccc(Cl)cc3Cl)c2-c2ccc(Br)cc2)o1`, 4.93 nM; to `Cc1nnc(-c2c(-c3nnc(C(C)(C)C)o3)nn(-c3ccc(Cl)cc3Cl)c2-c2ccc(Cl)cc2)o1`, 6.47 nM. The same measure, in the same setting: to `Cc1nnc(-c2c(-c3nnc(C4(C(F)(F)F)CC4)o3)nn(-c3ccc(Cl)cc3Cl)c2-c2ccc(Br)cc2)o1` belongs 4.7 nM; to `Cc1nnc(-c2c(-c3nnc(C4(C(F)(F)F)CC4)s3)nn(-c3ccc(Cl)cc3Cl)c2-c2ccc(Cl)cc2)s1`, 7.39 nM; to `Cc1nnc(-c2c(-c3nnc(C4(c5ccc(Cl)cc5)CC4)s3)nn(-c3ccc(Cl)cc3Cl)c2-c2ccc(Cl)cc2)s1`, 3.03 nM. Take `Cc1nnc(-c2c(-c3nnc(C4(c5ccc(Cl)cc5)CC4)s3)nn(-c3ccc(Cl)cc3Cl)c2-c2ccc(Br)cc2)s1`: the IC50 was 3.7 nM at Cannabinoid receptor 1 and above 10000 nM at Cannabinoid receptor 2. Also, the Ratio IC50 in data set [5] is above 2700. `Cc1nnc(-c2c(-c3nnc(C4(c5ccc(Cl)cc5)CC4)o3)nn(-c3ccc(Cl)cc3Cl)c2-c2ccc(Br)cc2)s1` yielded an IC50 at Cannabinoid receptor 1 of 2.13 nM.

Molecule `Cc1nnc(-c2c(-c3nnc(C4(c5ccc(Cl)cc5)CC4)o3)nn(-c3ccc(Cl)cc3Cl)c2-c2ccc(Cl)cc2)s1` showed an IC50 at Cannabinoid receptor 1 of 10.3 nM. In the case of `Cc1nnc(-c2c(-c3nnc(C(C)(C)C)o3)nn(-c3ccc(Cl)cc3Cl)c2-c2ccc(Br)cc2)o1`, the figures for the IC50 on Cannabinoid receptor 1 and at Cannabinoid receptor 2 were 2.56 nM and 414 nM, respectively. For the same molecule, the Ratio IC50 in data set [5] was 162.
